Experimental data pooled from the literature.
Lines come from different studies, so protocols differ.
JAK2 JH1: Tyrosine-protein kinase JAK2, JH1 (JAK2, Homo sapiens, UniProt O60674)
JAK2: Tyrosine-protein kinase JAK2 (JAK2, Homo sapiens, UniProt O60674)

SMILES | target | read-out | mode | technique | tested at | measurement | value
CO[C@@H](C)c1c(Nc2ccc([C@@H](N(C)C(=O)C3CCS(=O)(=O)CC3)C(F)(F)F)cc2)cnc2cc(Cl)nn12 | JAK2 JH1 | cell-free assay | – | competition with immobilised ligand | 1 µM | remaining binding | 98%
FC(F)(F)Oc1cccc(-c2cnc3ccc(-c4ccncc4)nn23)c1 | JAK2 | enzyme activity | inhibitor | radiometric | 5 µM | activity vs control | 72%
NS(=O)(=O)c1cc(NC(=O)C2(c3ccccc3Cl)CC2)ccc1Oc1cccc(Cl)c1 | JAK2 JH1 | cell-free assay | – | competition with immobilised ligand | 1 µM | remaining binding | 100%
CNC(=O)c1cc(Oc2ccc(NC(=O)Nc3ccc(Cl)c(C(F)(F)F)c3)cc2)ccn1 | JAK2 | cell-free assay | – | – | 0.5 µM | remaining signal | 98.2%
O=C(NCCCNc1ccnc(Nc2cccc(NC(=O)N3CCCC3)c2)n1)C1CCC1 | JAK2 | enzyme activity | inhibitor | radiometric | 1 µM | remaining activity | 88%
Cc1nc(N2CC[C@@H](O)C2)ncc1-c1cc(C(F)(F)F)cc2[nH]ncc12 | JAK2 JH1 | binding | – | competition with immobilised ligand | 1 µM | remaining binding | 61%
Nc1nc(Nc2ccc(S(N)(=O)=O)cc2)nn1C(=O)c1c(F)cccc1F | JAK2 | cell-free assay | – | – | 0.5 µM | remaining signal | 19.2%
CCOc1cc(-c2nncn2C)ccc1Nc1ncc2cc(C)nc(NCC(C)(C)C)c2n1 | JAK2 | enzyme activity | inhibitor | FRET | 1 µM | inhibition | < 15%
CCCS(=O)(=O)Nc1ccc(F)c(C(=O)c2c[nH]c3ncc(-c4ccc(Cl)cc4)cc23)c1F | JAK2 JH1 | enzyme activity | inhibitor | – | 1 µM | inhibition | < 10%
CN(C(=O)c1ccccc1)c1cc(N(C)c2ccc3c(c2)CCc2ccc(C(=O)NCCN4CCOCC4)cc2C3=O)ccc1F | JAK2 JH1 | cell-free assay | – | competition with immobilised ligand | 1 µM | remaining binding | 100%
Cc1nn(CC(F)(F)F)cc1Nc1nccc(NCCc2cnc[nH]2)n1 | JAK2 | enzyme activity | inhibitor | radiometric | 1 µM | remaining activity | 89%
COc1cc2ncnc(Nc3ccc(Oc4ccccc4)cc3C)c2cc1OC | Tyrosine-protein kinase JAK2, JH1 (JAK2, Homo sapiens, UniProt O60674, V617F) | enzyme activity | inhibitor | – | 1 µM | inhibition | -11%
C=CC(=O)Nc1cc(Nc2nccc(Nc3cc(Cl)c(F)cc3C(C)(C)O)n2)c(OC)cc1N1CC[C@@H](N(C)C)C1 | JAK2 | enzyme activity | inhibitor | – | 1 µM | inhibition | 2%
CC(C)c1ccc(NC(=O)c2cccs2)c(-c2nc3ccccc3[nH]c2=O)c1 | JAK2 | enzyme activity | inhibitor | – | 1 µM | activity vs control | 123%
CC(C)(C)c1nc2c3cc[nH]c(=O)c3c3cc(F)ccc3c2[nH]1 | JAK2 | cell-free assay | – | – | 0.5 µM | remaining signal | 1.37%
Cc1sc(C(=O)NC2COC2)cc1-n1cc(NC(=O)Nc2c(F)cccc2Cl)cn1 | JAK2 | enzyme activity | inhibitor | – | 10 µM | remaining activity | 95%
Cc1nn(CC(F)(F)F)cc1Nc1nccc(NCCCNC(=O)C2CCC2)n1 | JAK2 | enzyme activity | inhibitor | radiometric | 1 µM | remaining activity | 114%

SMILES | target | read-out | mode | technique | tested at | measurement | value
CC(=O)N1CCC(c2ccc(C(=O)NC(=N)N)cc2C(F)(F)F)CC1 | JAK2 JH1 | cell-free assay | – | competition with immobilised ligand | 1 µM | remaining binding | 100%
c1cnn2ncc(-c3ccnc(N4CCC45COC5)n3)c2c1 | JAK2 JH1 | cell-free assay | – | – | 1 µM | remaining signal | 74%
CC/C(=N\NC(=O)NCc1cccc(O)c1)c1ccc(O)c(C)c1O | JAK2 | enzyme activity | inhibitor | – | 0.1 µM | inhibition | 1%
Cc1ccc(Nc2nccc(N(C)c3ccc4c(C)n(C)nc4c3)n2)cc1S(N)(=O)=O | JAK2 | enzyme activity | inhibitor | – | 10 µM | inhibition | 36%
Cc1nn(CC(F)(F)F)cc1Nc1ncc(Br)c(NCCc2cnc[nH]2)n1 | JAK2 | enzyme activity | inhibitor | radiometric | 1 µM | remaining activity | 106%
CN1CC(Oc2cnc(C#N)cc2-c2ccn3nc(NC(=O)C4CC4)cc3c2)C1 | JAK2 | enzyme activity | inhibitor | – | 1 µM | inhibition | -20%
C[C@H]1CCN(c2nccc(-c3cnn4ncccc34)n2)C1 | JAK2 JH1 | cell-free assay | – | – | 1 µM | remaining signal | 70%
O=C1Nc2ccc(Cl)cc2C1=Cc1cc(Cl)c(O)c(Cl)c1 | JAK2 | cell-free assay | – | – | 0.5 µM | remaining signal | 91.1%
Cc1c[nH]c2nccc(Oc3c(F)cc(Nc4cc(Cl)nc(N)n4)cc3F)c12 | JAK2 JH1 | cell-free assay | – | competition with immobilised ligand | 0.1 µM | remaining binding | 75%
COc1cc(Nc2cnc(C#N)c(O[C@H](C)CN(C)C)n2)ncc1-c1cnn(C)c1 | JAK2 | enzyme activity | inhibitor | radiometric | 1 µM | remaining activity | 71%
CCS(=O)(=O)c1cc2cc(C[C@@](O)(CC(C)(C)c3ccc(F)cc3C(N)=O)C(F)(F)F)[nH]c2cn1 | JAK2 JH1 | cell-free assay | – | competition with immobilised ligand | 1 µM | remaining binding | 100%
c1cc(CN2CCOCC2)cc(Nc2ncc(C3CC3)c(NCCc3c[nH]cn3)n2)c1 | JAK2 | enzyme activity | inhibitor | radiometric | 1 µM | remaining activity | 82%
O=C(CSc1nc2nccnc2c(=O)n1CCc1ccccc1)Nc1nccs1 | JAK2 | enzyme activity | inhibitor | – | 10 µM | inhibition | -4%
Cc1nn(CC(F)(F)F)cc1Nc1nccc(NCc2ccc(S(N)(=O)=O)cc2)n1 | JAK2 | enzyme activity | inhibitor | radiometric | 1 µM | remaining activity | 95%
Nc1ncnc2occ(-c3ccc(NC(=O)Nc4cc(C(F)(F)F)ccc4F)cc3)c12 | JAK2 JH1 | cell-free assay | inhibitor | – | 20 µM | remaining signal | 2%
O=C1CCc2cc(Nc3cc(OC4CCOCC4)c([N+](=O)[O-])cc3Cl)ccc2N1 | JAK2 JH1 | cell-free assay | – | competition with immobilised ligand | 1 µM | remaining binding | 100%
COc1cc2ncnc(Nc3ccc(Oc4ccccc4)c(C)c3C)c2cc1OC | JAK2 JH1 | enzyme activity | inhibitor | – | 1 µM | inhibition | -2%
